Legend:
[1] = biological target: T1, Bile acid receptor (Homo sapiens, UniProt Q96RI1); assay: Agonist activity at GST-tagged human FXR LBD assessed as recruitment of biotinylated SRC-1 peptide after 30 mins by AlphaScreen assay
T1 sequence (Q96RI1 whole entry): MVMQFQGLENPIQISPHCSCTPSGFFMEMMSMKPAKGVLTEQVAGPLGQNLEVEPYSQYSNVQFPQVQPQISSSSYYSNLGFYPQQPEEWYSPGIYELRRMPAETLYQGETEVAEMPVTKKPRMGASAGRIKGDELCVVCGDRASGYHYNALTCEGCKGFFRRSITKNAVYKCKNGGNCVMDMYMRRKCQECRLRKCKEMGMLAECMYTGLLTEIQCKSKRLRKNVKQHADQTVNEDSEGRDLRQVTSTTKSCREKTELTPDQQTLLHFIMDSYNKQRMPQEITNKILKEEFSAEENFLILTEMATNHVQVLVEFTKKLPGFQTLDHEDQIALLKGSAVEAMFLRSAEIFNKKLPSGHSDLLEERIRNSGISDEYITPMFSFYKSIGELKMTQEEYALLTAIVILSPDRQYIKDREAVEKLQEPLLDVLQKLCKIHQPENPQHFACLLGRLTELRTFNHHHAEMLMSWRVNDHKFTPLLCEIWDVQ
Summary of the method: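 Human FXR ligand-binding domain fused to GST was incubated with the ligand at increasing concentrations together with biotinylated SRC-1 peptide. Ligand-dependent recruitment of the coactivator peptide was read out by AlphaScreen. Where tested, compounds were single diastereoisomers or a mixture of syn- and anti-couples.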

[2] = biological target: T2, Bile acid receptor (Homo sapiens) (UniProt Q96RI1); assay: Agonist activity at GST-tagged human FXR LBD assessed as recruitment of biotinylated SRC-1 peptide after 30 mins by AlphaScreen assay relative to CDCA
T2 sequence (whole entry): T1 sequence (Q96RI1 whole entry)

EC50 [1] [µM]	Efficacy [2] [%]	Structure (SMILES)
> 150	–	Cc1ccccc1-n1ncc2c1NC(=O)[C@H](C)S[C@@H]2c1ccc(Oc2ccccc2)cc1 (racemic)
2	140	CCc1nn(-c2ccccc2C)c2c1[C@@H](c1ccc(Oc3ccccc3)cc1)S[C@@H](C)C(=O)N2 (racemic)
> 150	–	CCC[C@@H]1S[C@H](c2ccc(Oc3ccccc3)cc2)c2c(C)nn(-c3ccccc3C)c2NC1=O (racemic)
> 150	–	Cc1ccccc1-n1nc(C)c2c1NC(=O)[C@@H](C)S[C@@H]2c1ccc(Oc2ccccc2)cc1
3	35	CCC1SC(c2ccc(Oc3ccccc3)cc2)c2c(C)nn(-c3ccccc3C)c2NC1=O (mixture of isomers)
> 150	–	Cc1ccccc1-n1nc(C)c2c1NC(=O)[C@H](C)S[C@H]2c1ccc(Oc2ccccc2)cc1
1.4	–	Cc1ccccc1-n1nc(C)c2c1NC(=O)[C@H](C)S[C@@H]2c1ccc(Oc2ccccc2)cc1 [listing 1 of 2 here]
–	150	Cc1ccccc1-n1nc(C)c2c1NC(=O)[C@H](C)S[C@@H]2c1ccc(Oc2ccccc2)cc1 (racemic) [listing 1 of 2 here]
–	130	Cc1ccccc1-n1nc(C)c2c1NC(=O)[C@H](C)S[C@@H]2c1ccc(Oc2ccccc2)cc1 [listing 2 of 2 here]
> 150	–	Cc1ccccc1-n1nc(C)c2c1NC(=O)[C@@H](C)S[C@H]2c1ccc(Oc2ccccc2)cc1
3	–	Cc1ccccc1-n1nc(C)c2c1NC(=O)[C@H](C)S[C@@H]2c1ccc(Oc2ccccc2)cc1 (racemic) [listing 2 of 2 here]

Structure (SMILES)	EC50 [1] [µM]	Efficacy [2] [%]
Cc1ccccc1-n1nc(C)c2c1NC(=O)CS[C@H]2c1ccc(Oc2ccccc2)cc1 (racemic)	14	8

From ChEMBL document CHEMBL2396539, “Asymmetric synthesis of the four diastereoisomers of a novel non-steroidal farnesoid X receptor (FXR) agonist: role of the chirality on the biological activity” (Bioorg Med Chem, 2013)
